The values below come from ChEMBL document CHEMBL1145303, “The development of novel C-2, C-8, and N-9 trisubstituted purines as inhibitors of TNF-alpha production” (Bioorg Med Chem Lett, 2006).

The test system of one data set is THP-1. The experiment in a line: Inhibition of LPS-stimulated TNFalpha production in THP1 cells. Type of data set: functional, cell-based. The conditions noted are these: Homo sapiens. Summed up:
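Human monocytic THP-1 cells, 2.0 · 10⁵/well, cultured in duplicate, preincubated 15 min with or without a range of inhibitor concentrations. TNF-α release then stimulated with LPS at 2 µg/ml. Secreted TNF-α measured by ELISA 4 h after stimulation. Cell viability after the 4 h incubation checked by MTS assay.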

The nature of data set [1]: Metabolic stability in Sprague-Dawley rat liver microsomes assessed as percent loss after 4 hrs. The data set is classed as ADME, Microsome. As to conditions: hepatocytes, in the assay text read “hepatocytes” for “liver microsomes”, read-out: Activity. A digest of the protocol:
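Plated Sprague–Dawley rat hepatocytes, not microsomes, with matrigel blank plates. Test compound incubated at 37 °C in triplicate, sampled at 0, 2 and 4 h. Samples pooled after incubation into a multi-compound set, internal standard added, reverse-phase LC/MS/MS. The compound/internal-standard area ratio at 4 h divided by the 0 h ratio gives percent loss.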
A general note: Liver microsomes are a subcellular fraction often used to study metabolism.

Data set [2] can be described thus: Bioavailability in rat. The data set is classed as ADME, organism-based. The conditions noted are these: in vivo.
The nature of data set [3]: Half life in rat. The data set is classed as ADME, organism-based. The conditions noted are these: in vivo.

`CCn1c(Sc2ccccc2Cl)nc2cnc(Oc3c(F)cccc3F)nc21` had an IC50 with THP-1 of 14 nM. The metabolised at 4 h in data set [1] worked out at 75%.
`CCn1c([S+]([O-])c2ccccc2Cl)nc2cnc(Oc3c(F)cccc3F)nc21` (configuration not stated) yielded an IC50 in the data set on THP-1 above 1000 nM.
In the case of `CCn1c(C(=O)c2ccccc2F)nc2cnc(Oc3c(F)cccc3F)nc21`, it took 207 nM to reach half-maximal inhibition in the data set with THP-1 (IC50).
In the data set with THP-1, `CCn1c(Nc2ccccc2N)nc2cnc(Oc3c(F)cccc3F)nc21` came in with an IC50 of 473 nM.
The same measure, in the same setting: to `CCn1c(Nc2ccccc2OC)nc2cnc(Oc3c(F)cccc3F)nc21` belongs 2050 nM; to `Fc1cccc(F)c1Nc1ncc2nc(Nc3ccccc3Cl)n(C3CC3)c2n1`, above 1000 nM; to `Cn1c(Nc2ccccc2Cl)nc2cnc(Nc3ccc(F)cc3F)nc21`, 6560 nM.
With `CC(C)n1c(Nc2ccccc2F)nc2cnc(Oc3c(F)cccc3F)nc21`, in the data set with THP-1, inhibition was half-maximal at 4 nM (IC50). Also, the metabolised at 4 h in data set [1] stood at 61%. In data set [2], this compound registered a bioavailability of 9%. Further, the half-life in data set [3] is 1.5 h.
For `CCn1c(Nc2ccccc2Cl)nc2cnc(Nc3ccccc3F)nc21`, the IC50 in the data set with THP-1 amounted to 2110 nM.
For the compound `Cn1c(NC(=O)c2ccccc2Cl)nc2cnc(NC3CCOCC3)nc21`, the IC50 with THP-1 is above 10000 nM.
Compound `CCn1c(Nc2c(Cl)cccc2Cl)nc2cnc(Oc3c(F)cccc3F)nc21` came in with an IC50 in the data set on THP-1 of 100 nM.
Turning to `C[C@H](Nc1ncc2nc(NCCc3ccccc3Cl)n(C)c2n1)C(C)(C)O`, the IC50 with THP-1 was above 10000 nM.
In the data set on THP-1, `CCn1c(Nc2ccccc2Cl)nc2cnc(Nc3c(F)cccc3F)nc21` registered an IC50 of 542 nM.
In the data set on THP-1, `CC(C)n1c(C(=O)c2ccccc2Cl)nc2cnc(Oc3c(F)cccc3F)nc21` registered an IC50 of 650 nM.
The same measure, in the same setting: to `Cn1c(Nc2ccccc2Cl)nc2cnc(Nc3ccccc3F)nc21` belongs 10000 nM; to `CCn1c(Nc2ccccc2Cl)nc2cnc(Oc3c(F)cccc3F)nc21`, 69 nM.
`Cn1c(Nc2ccccc2Cl)nc2cnc(Nc3c(F)cccc3F)nc21`: in the data set on THP-1, the IC50 came out at 1540 nM.
As for `CCn1c(Nc2ccccc2O)nc2cnc(Oc3c(F)cccc3F)nc21`, in the data set on THP-1, half-maximal inhibition (IC50) was put at 906 nM.
Take `CCn1c(C(O)c2ccccc2Cl)nc2cnc(Oc3c(F)cccc3F)nc21` (configuration not stated): the IC50 with THP-1 is 169 nM.
In the data set with THP-1, `CCn1c(Nc2ccc(C)cc2Cl)nc2cnc(Oc3c(F)cccc3F)nc21` displayed an IC50 of 273 nM.
The same measure, in the same setting: in the case of `C[C@H](Nc1ncc2nc(Nc3ccccc3Cl)n(C)c2n1)C(C)(C)O` it was 3170 nM; in that of `CCCCn1c(Nc2ccccc2Cl)nc2cnc(Nc3c(F)cccc3F)nc21`, 798 nM.
`Cn1c(Nc2ccccc2Cl)nc2cnc(NC3CCOCC3)nc21` registered an IC50 in the data set with THP-1 of 6580 nM.
`CCn1c(C(=O)c2ccccc2Cl)nc2cnc(Oc3c(F)cccc3F)nc21` yielded an IC50 in the data set with THP-1 of 4 nM. Further, the metabolised at 4 h in data set [1] turned out to be 82%.
The compound `CCn1c(Nc2ccccc2F)nc2cnc(Oc3c(F)cccc3F)nc21` gave an IC50 in the data set with THP-1 of 35 nM. Besides, in data set [1], the metabolised at 4 h was determined as 65%.
In the case of `CCn1c(Nc2ccccc2C)nc2cnc(Oc3c(F)cccc3F)nc21`, the IC50 with THP-1 stood at 48 nM. Moreover, the metabolised at 4 h in data set [1] was 56%. For the same compound, the bioavailability in data set [2] worked out at 9%. In data set [3], this compound showed a half-life of 1.5 h.
On to `CC(C)(C)n1c(Nc2ccccc2Cl)nc2cnc(Nc3c(F)cccc3F)nc21`, for which the IC50 in the data set on THP-1 was above 1000 nM.
The same measure, in the same setting: in the case of `C[C@H](Nc1ncc2nc(NCc3ccccc3Cl)n(C)c2n1)C(C)(C)O` it was above 10000 nM; in that of `CCn1c(Nc2ccc(F)cc2Cl)nc2cnc(Oc3c(F)cccc3F)nc21`, 237 nM; in that of `O=c1ncn2nc(Sc3ccc(F)cc3F)ccc2c1-c1c(Cl)cccc1Cl` [NEFLAMAPIMOD], 56 nM.
`CCn1c(Nc2cccc(Cl)c2Cl)nc2cnc(Oc3c(F)cccc3F)nc21` came in with an IC50 in the data set on THP-1 of 300 nM.
As to `CC(C)n1c(Nc2ccccc2Cl)nc2cnc(Nc3c(F)cccc3F)nc21`, inhibition in the data set with THP-1 was half-maximal at 630 nM (IC50).
In turn, `CCn1c(Oc2ccccc2Cl)nc2cnc(Oc3c(F)cccc3F)nc21` returned an IC50 with THP-1 of 86 nM.

One may read the IC50 as the midpoint of a concentration-inhibition curve. A higher IC50 goes with weaker potency in that assay. One may read the bioavailability as the share of a dose that reaches the circulation, judged against a reference dose that is usually intravenous. Usually half-life stands for the time in which the quantity being followed falls by half. The low end stands for rapid decline, the high end for slow decline.
